Measurements from ChEMBL document CHEMBL1155452, “Oncocin (VDKPPYLPRPRPPRRIYNR-NH2): a novel antibacterial peptide optimized against gram-negative human pathogens” (J Med Chem, 2010).

Tests used:
Escherichia coli = experiment: Antibacterial activity against Escherichia coli BL21 AI after 20 hrs by broth microdilution assay; format: functional
Summary of the method: (§1)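 Nutrient-broth overnight cultures diluted in 1% TSB; E. coli BL21AI 7.5 × 10^5 cells/well, M. luteus ATCC 10240 2 × 10^6 cells/well. Peptides serially 2-fold diluted in 1% TSB from 128 to typically 0.5 μg/mL. Incubation at 37 °C; A595 read after 20 ± 2 h. MIC is the lowest concentration with absorbance not above medium only. Triplicate.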

Micrococcus luteus = experiment: Antibacterial activity against Micrococcus luteus ATCC 10240 after 20 hrs by broth microdilution assay; format: functional; details: ATCC 10240, 20 h; summary of the method: as §1
[1] = Stability in 25% mouse serum assessed as half life at 75 ug/ml by MALDI-TOF-MS analysis; format: ADME, cell-free
Summary of the method: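 Peptide at 75 μg/mL final in pooled mouse serum (undiluted or 25% v:v aqueous), 37 °C. Triplicate aliquots taken at 0, 30, 60, 120 and 240 min and precipitated with 3% TCA on ice for 10 min. Supernatant neutralized with NaOH and analysed by RP-HPLC on C18 with TFA-containing gradient. Amounts expressed relative to 0 min; metabolites identified by MALDI-TOF-MS.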

| Substance | MIC (Escherichia coli) | MIC (Micrococcus luteus) | half-life at 75 ug/ml [1] |
| --- | --- | --- | --- |
| H-VDKPPYLPRPRPPRRIYN-OH | 64 µg/mL | 128 µg/mL | – |
| H-VDKPPYLPRPRPPRRIYNNR-NH2 | 8 µg/mL | 8 µg/mL | – |
| H-VDKPPYLPRPRPPRRIYNNR-OH | 8 µg/mL | 16 µg/mL | – |
| H-VDKPPYLPRPRPPRRIYNR-OH | 32 µg/mL | 64 µg/mL | < 30 min |
| H-VDKPPYLPRPRPPRRIYNRN-NH2 | 16 µg/mL | 128 µg/mL | – |
| H-VDKPPYLPRPRPPRRIYNRN-OH | 8 µg/mL | 16 µg/mL | – |
| H-VDKPPYLPRPTPPRRIYNNR-OH | 128 µg/mL | 64 µg/mL | – |
